# Legend:
# [1] = target: T1, Estrogen receptor (Mus musculus) (UniProt O08537+P19785); assay: Vaginal activity relative to estradiol (E2); type: functional
# How it was run: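 Female CD-1 mice ovariectomized; 1 week later, compound instilled intravaginally in 10 μL sesame oil. Vaginal reductase induction measured and compared with 50 pg E2. n = 5–6 per group, at least two separate occasions.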
# [2] = target: T2, Estrogen receptor (Rattus norvegicus) (UniProt P06211+Q62986); assay: In vivo uterotropic activity at 100 ug subcutaneous dose in immature rats as ng estradiol dose for equivalent effect; type: functional, organism-based
# How it was run: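 Immature (22-day) female Sprague–Dawley rats given daily subcutaneous injections in 0.1 mL sesame oil for 3 days, 100 μg total dose; controls received oil. Uteri removed, blotted and weighed on day 4. Compared with 5 ng E2 run concurrently; n = 5, usually 2 separate experiments.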
# [3] = target: T2, Estrogen receptor (Rattus norvegicus); assay: Uterotropic activity relative to estradiol (E2); type: functional, tissue-based; details: Uterus
# How it was run: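 Immature female Sprague–Dawley rats, 22 days old, injected subcutaneously once a day for 3 days with test steroid in 0.1 mL sesame oil, 100 µg total dose; sesame oil controls; 5 ng E2 total run concurrently as reference. Uteri removed on day 4, blotted and weighed. n = 5, usually 2 separate experiments; activity expressed relative to E2.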
# Rattus norvegicus = organism: Rattus norvegicus; assay: Hydrolytic activity against esterase with hepatic microsomes relative to E16-1,2; details: Liver
# [4] = target: T1, Estrogen receptor (Mus musculus); assay: In vivo vaginal activity in ovariectomised mice at 50 ng vaginal dose as pg estradiol dose for equivalent effect
# [5] = target: Estrogen receptor beta (Homo sapiens) (UniProt Q92731); assay: Binding of […] to human estrogen receptor beta ligand binding domain expressed in Escherichia coli
# How it was run: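 Competitive binding against [3H]E2 using lysates of E. coli expressing human ERβ LBD (M214–Q530); incubated overnight at 0–2 °C. Result given as RBA versus E2 (E2 = 100); mean of 3 experiments, each in duplicate.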
# T1 sequence (O08537 whole entry, looked up): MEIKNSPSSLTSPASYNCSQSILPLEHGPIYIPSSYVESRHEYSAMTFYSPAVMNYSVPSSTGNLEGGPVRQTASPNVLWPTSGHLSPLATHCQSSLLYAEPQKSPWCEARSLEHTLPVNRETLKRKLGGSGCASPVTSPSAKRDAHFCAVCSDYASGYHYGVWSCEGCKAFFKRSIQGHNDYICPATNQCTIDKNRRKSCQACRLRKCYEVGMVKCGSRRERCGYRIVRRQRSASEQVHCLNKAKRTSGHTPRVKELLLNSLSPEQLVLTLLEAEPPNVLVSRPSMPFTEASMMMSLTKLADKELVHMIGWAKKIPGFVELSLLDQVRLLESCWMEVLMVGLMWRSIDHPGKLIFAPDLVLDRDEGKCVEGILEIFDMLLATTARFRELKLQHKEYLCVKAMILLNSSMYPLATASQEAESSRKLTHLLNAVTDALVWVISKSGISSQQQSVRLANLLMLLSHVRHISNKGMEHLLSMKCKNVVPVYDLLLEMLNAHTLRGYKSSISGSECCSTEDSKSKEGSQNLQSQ
# T1 sequence (P19785 whole entry, looked up): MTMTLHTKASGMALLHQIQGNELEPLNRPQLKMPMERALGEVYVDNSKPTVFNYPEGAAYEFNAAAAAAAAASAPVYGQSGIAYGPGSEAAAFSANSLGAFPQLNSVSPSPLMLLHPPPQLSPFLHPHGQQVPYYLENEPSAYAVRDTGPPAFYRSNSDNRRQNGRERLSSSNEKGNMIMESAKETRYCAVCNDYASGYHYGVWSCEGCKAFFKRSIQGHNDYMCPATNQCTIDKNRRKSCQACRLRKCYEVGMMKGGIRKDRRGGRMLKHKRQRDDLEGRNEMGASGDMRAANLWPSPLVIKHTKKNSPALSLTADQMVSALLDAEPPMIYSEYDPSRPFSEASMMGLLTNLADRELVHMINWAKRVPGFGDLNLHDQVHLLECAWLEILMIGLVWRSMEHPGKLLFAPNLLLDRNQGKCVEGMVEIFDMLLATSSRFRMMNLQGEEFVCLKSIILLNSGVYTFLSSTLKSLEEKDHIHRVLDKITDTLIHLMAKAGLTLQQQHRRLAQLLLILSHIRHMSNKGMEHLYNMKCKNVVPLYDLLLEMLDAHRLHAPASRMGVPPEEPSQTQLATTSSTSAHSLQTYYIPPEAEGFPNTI
# Sequence of Estrogen receptor beta (Homo sapiens) (Q92731 whole entry, the tested form may be a part): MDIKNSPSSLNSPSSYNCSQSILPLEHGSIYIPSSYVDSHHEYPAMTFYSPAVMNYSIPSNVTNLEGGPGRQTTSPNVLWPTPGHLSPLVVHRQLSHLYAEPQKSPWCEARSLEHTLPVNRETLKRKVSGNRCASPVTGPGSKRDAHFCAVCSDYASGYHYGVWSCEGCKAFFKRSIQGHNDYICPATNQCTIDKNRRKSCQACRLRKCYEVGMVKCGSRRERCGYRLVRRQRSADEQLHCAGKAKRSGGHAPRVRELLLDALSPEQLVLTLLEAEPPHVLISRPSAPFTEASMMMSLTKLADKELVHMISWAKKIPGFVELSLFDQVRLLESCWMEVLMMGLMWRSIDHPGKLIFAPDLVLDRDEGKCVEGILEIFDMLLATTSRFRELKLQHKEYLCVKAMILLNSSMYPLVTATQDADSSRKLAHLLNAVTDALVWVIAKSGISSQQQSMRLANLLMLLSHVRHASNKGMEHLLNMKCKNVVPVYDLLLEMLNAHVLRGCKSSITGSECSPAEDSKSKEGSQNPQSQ
smiles,measurement,setting,value
COC(=O)[C@@H]1Cc2cc(O)ccc2[C@H]2CC[C@]3(C)[C@@H](O)CC[C@H]3[C@@H]21,Vaginal activity,[1],1
same,Uterotropic activity,[2],10.5
same,Uterotropic activity,[3],0.11
same,RHA,Rattus norvegicus,0%
same,Vaginal activity,[4],50
COC(=O)C[C@H]1C[C@H](O)[C@@]2(C)CC[C@@H]3c4ccc(O)cc4CC[C@H]3[C@H]12,RHA,Rattus norvegicus,31%
CCOC(=O)[C@H]1C[C@H](O)[C@@]2(C)CC[C@@H]3c4ccc(O)cc4CC[C@H]3[C@H]12,Activity,[5],7
same,Vaginal activity,[1],0.42
same,Uterotropic activity,[2],0
same,RHA,Rattus norvegicus,2.3%
same,Vaginal activity,[4],21
CCOC(=O)CC[C@H]1C[C@H](O)[C@@]2(C)CC[C@@H]3c4ccc(O)cc4CC[C@H]3[C@H]12,RHA,Rattus norvegicus,674%
CCOC(=O)C[C@@H]1Cc2cc(O)ccc2[C@H]2CC[C@]3(C)[C@@H](O)CC[C@H]3[C@H]12,RHA,Rattus norvegicus,70%
C[C@]12CC[C@@H]3c4ccc(O)cc4C[C@@H](C(=O)OCCF)[C@H]3[C@@H]1CC[C@@H]2O,RHA,Rattus norvegicus,0%
CC(C)OC(=O)[C@H]1C[C@H](O)[C@@]2(C)CC[C@@H]3c4ccc(O)cc4CC[C@H]3[C@H]12,RHA,Rattus norvegicus,0.4%
COC(=O)C[C@H]1C[C@]2(C)[C@@H](O)CC[C@H]2[C@@H]2CCc3cc(O)ccc3[C@@H]12,Vaginal activity,[1],0.42
same,Uterotropic activity,[2],6.5
same,Uterotropic activity,[3],0.07
same,RHA,Rattus norvegicus,106%
same,Vaginal activity,[4],21
COC(=O)CC[C@H]1C[C@]2(C)[C@@H](O)CC[C@H]2[C@@H]2CCc3cc(O)ccc3[C@@H]12,RHA,Rattus norvegicus,64%
COC(=O)[C@H]1CC(O)[C@@]2(C)CC[C@@H]3c4ccc(O)cc4CC[C@H]3[C@H]12 (stereo partly specified),Vaginal activity,[1],0.38
same,Uterotropic activity,[2],0
same,RHA,Rattus norvegicus,1.7%
same,Vaginal activity,[4],19
C[C@]12CC[C@@H]3c4ccc(O)cc4CC[C@H]3[C@@H]1[C@@H](C(=O)OCCF)C[C@@H]2O,RHA,Rattus norvegicus,4.5%
CCOC(=O)C[C@H]1Cc2cc(O)ccc2[C@H]2CC[C@]3(C)[C@@H](O)CC[C@H]3[C@H]12,RHA,Rattus norvegicus,0%
CCCOC(=O)[C@@H]1Cc2cc(O)ccc2[C@H]2CC[C@]3(C)[C@@H](O)CC[C@H]3[C@@H]21,RHA,Rattus norvegicus,0%
CCOC(=O)CC[C@H]1C[C@]2(C)[C@@H](O)CC[C@H]2[C@@H]2CCc3cc(O)ccc3[C@@H]12,Activity,[5],64
same,RHA,Rattus norvegicus,542%
CCCCOC(=O)[C@H]1C[C@H](O)[C@@]2(C)CC[C@@H]3c4ccc(O)cc4CC[C@H]3[C@H]12,RHA,Rattus norvegicus,7%
CCOC(=O)[C@@H]1Cc2cc(O)ccc2[C@H]2CC[C@]3(C)[C@@H](O)CC[C@H]3[C@@H]21,Activity,[5],9
same,Vaginal activity,[1],0.44
same,Uterotropic activity,[2],4
same,Uterotropic activity,[3],0.04
same,RHA,Rattus norvegicus,0%
same,Vaginal activity,[4],22
C[C@]12CC[C@@H]3c4ccc(O)cc4CC[C@H]3[C@@H]1CC[C@@H]2O,Activity,[5],100
CCOC(=O)[C@@H]1C[C@H]2[C@@H]3CCc4cc(O)ccc4[C@H]3CC[C@]2(C)[C@H]1O,Activity,[5],0.3
same,RHA,Rattus norvegicus,100%
CCCCOC(=O)[C@@H]1Cc2cc(O)ccc2[C@H]2CC[C@]3(C)[C@@H](O)CC[C@H]3[C@@H]21,RHA,Rattus norvegicus,0%
COC(=O)CC[C@H]1C[C@H](O)[C@@]2(C)CC[C@@H]3c4ccc(O)cc4CC[C@H]3[C@H]12,RHA,Rattus norvegicus,248%
C[C@]12CC[C@@H]3c4ccc(O)cc4CC[C@H]3[C@@H]1C[C@@H](C(=O)OCCF)[C@@H]2O,Vaginal activity,[1],0.42
same,Uterotropic activity,[2],2
same,Uterotropic activity,[3],0.02
same,Vaginal activity,[4],21
CCOC(=O)C[C@H]1C[C@]2(C)[C@@H](O)CC[C@H]2[C@@H]2CCc3cc(O)ccc3[C@@H]12,Activity,[5],70
same,RHA,Rattus norvegicus,152%
CCCOC(=O)[C@H]1C[C@H](O)[C@@]2(C)CC[C@@H]3c4ccc(O)cc4CC[C@H]3[C@H]12,RHA,Rattus norvegicus,7.8%
COC(=O)C[C@@H]1Cc2cc(O)ccc2[C@H]2CC[C@]3(C)[C@@H](O)CC[C@H]3[C@H]12,RHA,Rattus norvegicus,30%
CCOC(=O)C[C@H]1C[C@H](O)[C@@]2(C)CC[C@@H]3c4ccc(O)cc4CC[C@H]3[C@H]12,RHA,Rattus norvegicus,71%

# — ChEMBL document CHEMBL1145034
